# Experimental data from ChEMBL document CHEMBL4513216, “Probing the Open Global Health Chemical Diversity Library for Multistage-Active Starting Points for Next-Generation Antimalarials” (ACS Infect Dis, 2020).
# Assay: Toxicity liver stage against HepG2, at 10uM
# Format: cell-based
# Set-up: test concentration 10 uM, cell line HepG2-A16-CD81EGFP
# Details: human, HepG2-A16-CD81EGFP cells; read-out: INHIBITION
# Method in brief: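 Uninfected HepG2-A16-CD81EGFP cells, 3 × 10^3 per well, 1536-well, plated on prespotted compound at 10 μM final, parasite-free screening media added to match infected plates; puromycin 10 μM positive, DMSO 0.5% negative; run in parallel with 48 h PbLuc assay at 37 °C, 5% CO2; viability by CellTiter-Glo luminescence, normalized to controls.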
row,SMILES,cytotoxicity at 10 µM [%]
1,Cc1nc(CCCNC(=O)Nc2cc(F)cc(F)c2)n[nH]1,-8.39
2,CCOc1ccc(CSC(C)c2nc(C)no2)nc1 (stereo not drawn),-9.32
3,Cc1ccccc1N1CC(C)N(Cc2ccc(C)c(F)c2F)CC1=O (stereo not drawn),-1.66
4,O=C(NC1(c2nc(C3CC3)no2)CCCCC1)c1ccncc1,-7.12
5,c1ccc(Cc2noc(CCNC3CCOC4(CCOCC4)C3)n2)cc1 (stereo not drawn),-0.872
6,CN(C)C(=O)Cc1nc(CN2CCCC2Cn2cccn2)cs1 (stereo not drawn),4.79
7,O=C(NCC1CC1)Nc1ccc(OCC(F)(F)F)nc1,-2.4
8,CC(=O)N1CCCN(C(=O)c2cnc(OC(C)C)c(Cl)c2)CC1,6.02
9,CC1CCc2nn(CCNC(=O)Cc3cccs3)c(=O)cc2C1 (stereo not drawn),6.83
10,CCCN(CC(F)F)c1cc(COC)nc2ncnn12,-3.22
11,Cc1cc(C(=O)N(CC(F)(F)F)C2CCOCC2)c(C)o1,-0.541
12,CC(=O)NCC(=O)N1CCN(Cc2ccncc2)c2ncccc2C1,-90.3
13,Cc1cccc(C(C)(C)CNc2cn[nH]c(=O)c2Cl)c1,23.3
14,C=C(C)COc1ccc(C(=O)NCCn2c(C)cc(C)nc2=O)cc1,-4.83
15,Cc1nc(-c2ccccc2F)sc1C(=O)N1CCN(C)CC1,21
16,Cc1noc(CCCC(=O)Nc2ncccc2Br)n1,-15.7
17,CC(C)c1cc(CN(C)C(=O)CN2CCNC2=O)no1,-6.1
18,Cc1cnc(N2CCn3c(CN4CCOCC4)nnc3C2)nc1,-153
19,CCOC(=O)c1ccc(CNC(=O)c2ccon2)o1,8.64
20,CCc1noc(CCCC(=O)Nc2cc(C(F)(F)F)c[nH]c2=O)n1,-4.84
21,Cc1nc(-c2ccc(CC(=O)N3CCN(C(=O)C(C)C)CC3)cc2)cs1,12.8
22,O=C(CC1CC1)N1CCC2(CC1)CN(c1ncccn1)CCO2,1.49
23,CC(CNc1nccc(C(C)C)n1)Oc1cccnc1 (stereo not drawn),4.34

row,SMILES,cytotoxicity at 10 µM [%]
1,Cc1nc(C)n(C2CCCN(C(=O)Cc3ccc4c(c3)CCC4)C2)n1 (stereo not drawn),-10.3
2,CN1CC(=O)N(c2ccccc2)CC12CCN(Cc1nccn1C)C2 (stereo not drawn),-1.17
3,CCS(=O)(=O)CC(=O)Nc1cccc2c1CN(CC(C)C)C2,2.25
4,COCc1nn(C(C)C)c2c1CCN(Cc1cccs1)C2,-9.55
5,COc1cc(CN2CCCCCC2c2cccs2)cc(OC)c1OC (stereo not drawn),33.3
6,CCc1noc(CNc2cccc(C(=O)N3CCSCC3)c2)n1,-5.73
7,Cc1nnc(CN2CCCCC2c2nc(-c3ccccc3)no2)s1 (stereo not drawn),-48.5
8,CSCCC(C)(O)CNS(=O)(=O)Cc1ccc(F)cc1 (stereo not drawn),-5.95
9,O=C(CN1CCCCC1)Nc1cc(C(F)(F)F)ccc1-n1cccc1,5.24
10,Cc1nnc2n1CCN(Cc1ncc(-c3ccccc3)o1)C2,-3.78
11,CN(C)[C@@H]1CCN(c2ncc(F)cn2)[C@H]1Cc1ccccc1,-1.65
12,CSc1ccccc1CN1C[C@H]2CC[C@@H](C1)N(CC1CC1)C2=O,-4.81
13,CCC(=O)Nc1cccc(OCC(=O)N(C)Cc2cc(COC)[nH]n2)c1,1.79
14,O=C1NC2(Cc3ccccc31)CN(CC1CCNC1)C2 (stereo not drawn),9.76
15,CN(C)c1nc(N2CCCC2)nc2c1CCN(C(=O)c1ccco1)CC2,14.4
16,CCCN1CCc2nc(SCc3c(C)cc(C)cc3C)[nH]c(=O)c2C1,-2.33
17,CN1CC2(CCN(S(=O)(=O)C3CC3)CC2)c2ccccc21,-4.35
18,COc1ccc(C(C)N2CCC(CNC(C)=O)CC2)cc1Cl (stereo not drawn),-51.5
19,COc1ccc(C(=O)N2CCC(Oc3ccccc3C)(C(=O)O)CC2)o1,13.2
20,NS(=O)(=O)c1ccc(F)c(C(=O)NCCSC2CCCCC2)c1,4.69
21,COCCN(C(=O)c1ccoc1C)c1ccc(C#N)cc1,-4.9
22,COCCC(=O)N1CCC2(COCc3cnc(-c4ccccc4)nc32)C1 (stereo not drawn),3.6
23,Cc1ccc(C)c(S(=O)(=O)CCN2CCCC2Cn2cccn2)c1 (stereo not drawn),-8.78

row,SMILES,cytotoxicity at 10 µM [%]
1,CCCN1CCCC2(CCN(S(=O)(=O)c3cc(C)nn3CC)C2)C1=O (stereo not drawn),4.82
2,Cc1nc(N2CCCC(C)C2)nc2cc(S(C)(=O)=O)ccc12 (stereo not drawn),-24.2
3,CCCC1COCCN1Cc1ccc(S(=O)(=O)NC)cc1 (stereo not drawn),-142
4,NC(=O)c1cccc(OCCC(=O)NC2CCc3c(F)cccc32)c1 (stereo not drawn),9.86
5,Fc1cccc(CCN(c2ccc3nnnn3n2)C2CC2)c1,4.21
6,CN(C)CCNC(=O)c1cnc2c(c1)nc(-c1ccccc1Cl)n2C,10.6
7,Cc1ccc(C2CN(CCS(C)(=O)=O)CCO2)c(C)c1 (stereo not drawn),3.03
8,CN(C)c1ncc(NS(=O)(=O)c2ccc(OC(F)(F)F)cc2)cn1,11.9
9,Cc1ccc(N2CCC3(CCCN3Cc3ccn(C)n3)CC2)nn1,11.6
10,CCc1cnc2c(c1Nc1ccc(C)c(F)c1)c(=O)n(C)c(=O)n2C,-2.5
11,O=C(c1ccno1)N1CCO[C@@H]2CC(COCc3ccccn3)C[C@H]21 (stereo partly drawn),-103
12,COc1cc(C#N)ccc1OCC(=O)NS(=O)(=O)c1cccnc1,5.41
13,NCC1Cc2cc(-c3cnccn3)cc(Cl)c2O1 (stereo not drawn),6.82
14,NC(c1ccccc1)c1ccc(OC(F)F)cc1 (stereo not drawn),1.79
15,CCOc1cncc(N2CCN(c3ccccc3O)CC2)n1,25.7
16,COc1ccc(-c2ccoc2)cc1CNC1CCCC1,-3.45
17,Cc1cccc(C(=O)NCCS(=O)(=O)Cc2ccccc2)c1,-7.43
18,CN(C)S(=O)(=O)c1ccc(CN2CCC(c3ccccc3)C2)o1 (stereo not drawn),17.5
19,O=C(C1CCOCC1)N1C[C@H]2CNC[C@H]2C1,-8.58
20,COC(=O)c1ccc(NC(=O)CCNCc2ccco2)cc1,-3.64
21,COCc1nc(CN2CC(Cc3ccccc3)CC2=O)no1 (stereo not drawn),-12.8
22,Cc1nn(C)cc1-c1ccnc(N(C)Cc2ccon2)n1,-8.71
23,N#Cc1ccccc1C(=O)N1C[C@@H](CN2CCCCCC2)[C@@H](CO)C1,1.1

row,SMILES,cytotoxicity at 10 µM [%]
1,CC(=O)NC1CCCN(c2ccc(C#N)cc2C(F)(F)F)C1 (stereo not drawn),7.44
2,Cc1cc(N2CCN(C(=O)c3cnn(C(C)C)c3)CC2)cc(C)n1,-15.2
3,Cc1cnn(C2CN(c3nc(-c4ccncc4)nc4c3CCC4)C2)c1,-46
4,CC(C)Nc1nc2c(cc1C(=O)N(C)C)CCNCC2,-4.99
5,CN(Cc1nc(Cc2cccc(C(F)(F)F)c2)no1)C1CCOCC1,6.39
6,CCOc1ccccc1Oc1ccc(CN)cn1,6.03
7,O=C(c1cccnc1)N1C[C@@H](c2ccccc2)[C@@]2(CCNC2=O)C1,-6.23
8,CCOc1ccc(CC(CNC(=O)c2sccc2C)C(N)=O)cc1 (stereo not drawn),-4.18
9,O=C(CC1CCCO1)NCc1ccccc1Cn1cncn1 (stereo not drawn),-2.55
10,CNc1ncc(CN2CCC(CCc3ccccc3)CC2)cn1,5.19
11,COc1cccc(-c2ccnc(C3CCNCC3)c2)c1,56.4
12,CNC(=O)c1ccc2c(c1)C1(CCN(CC3CC3)CC1)C(=O)N2,-0.843
13,CNC(=O)Cc1ccc(NC(=O)NCc2ncc(C)s2)cc1,7.34
14,NC(=O)CCn1cc(CNCc2csc(N)n2)c2ccccc21,6.7
15,CN(Cc1cn2ccccc2c1C#N)C1CCCN(c2cccnn2)C1 (stereo not drawn),-11.9
16,O=C(CCc1cc(F)ccc1F)NS(=O)(=O)c1ccc2c(c1)OCCO2,-18.8
17,CCc1ncc2c(n1)CN(Cc1cccc(OCC(N)=O)c1)CC2,-7.42
18,CC(Cn1ccnc1)NC(=O)NCCN1CCc2ccccc2C1 (stereo not drawn),7.65
19,CCCc1noc(CN2CCC(c3ccnn3CCO)CC2)n1,-19.9
20,OC(CN1CCN(Cc2cc(F)cc(F)c2)CC1)C1CC1 (stereo not drawn),11.5
21,CC1CCN(S(=O)(=O)c2cccn(CC(=O)N3CCOCC3)c2=O)CC1,2.11
22,COc1ccc(N2CCNC(C(N)=O)C2)cc1 (stereo not drawn),-4.8
23,CC(=O)N1CCn2c(nnc2C2CCCCN2C(C)=O)C1 (stereo not drawn),-28.1

row,SMILES,cytotoxicity at 10 µM [%]
1,COc1c(C)cnc(CN2CCOC(Cn3nc(C)cc3C)C2)c1C (stereo not drawn),3.66
2,CN(Cc1nnc2n1CCC2)C(=O)Cc1ccc2c(c1)OCCO2,-7.86
3,COCCSc1ccc(C(C)NC(=O)Nc2cn[nH]c2)cc1 (stereo not drawn),8.88
4,Cc1ccc2c(c1)c(C)cc(=O)n2CCCN,1.14
5,Cc1nc2c(C)cccc2cc1C(=O)N1CCC2(CC1)NCCNC2=O,-0.0638
6,CCc1nnsc1C(=O)NCc1c(C)nn(CCOC)c1C,-8.8
7,COc1ccnc(N(C)Cc2ccccc2O)n1,2.29
8,c1ccc(CN2CCC3(CC2)CCN(c2ccccn2)C3)nc1,-128
9,Cn1ncc(C(=O)N2CCN(C(=O)c3ccco3)CC2)c1Cl,2.88
10,Cn1cnc2c1CCN(Cc1c(Cl)ccc3cccnc13)C2,5.55
11,COC[C@H]1CNC(=O)[C@@H]2CCN(Cc3ccc(F)cc3)CC[C@H]12,14.2
12,CCS(=O)(=O)N1CC(=O)N(Cc2ccccc2OC)CC(O)C1 (stereo not drawn),-95.5
13,O=C(c1cc2c(Cl)cccc2[nH]1)N1CCN(CCc2ccccn2)CC1,3.07
14,CN(C)CC(=O)N1CC2(CCN(C(=O)Nc3ccccc3)C2)C1,4.17
15,Cc1ccc2c(n1)N(C)CCN(C(=O)NC1CC1)C2,1.36
16,Cc1ccoc1C(=O)NC1CCN(Cc2csc3c(F)cccc23)CC1,1.13
17,Cn1cc(CN2CCn3cc(CNC(=O)CC4CC4)nc3C2)cn1,-83.3
18,CN(C)CC1CN(C(=O)NCc2ccccc2)Cc2nccn2C1 (stereo not drawn),-3.91
19,O=C(c1ccc(-n2ccnc2)cc1)N1CCCC(n2ccnc2)C1 (stereo not drawn),-21.1
20,Cc1cccc(NC(=O)c2csc(NCC(C)C)n2)n1,-3.33
21,COC1[C@@H]2CC[C@H]1CN(c1nc(C)nc3ccsc13)C2 (stereo partly drawn),18
